The values that follow come from ChEMBL document CHEMBL1158804, “Lupane triterpenoids from Maytenus species” (J Nat Prod, 2005).

The test system of one experiment is HeLa. Kind of experiment: Cytotoxicity against human HeLa cells after 48 hrs by MTT assay. The class given is functional, cell-based. In short, it runs like this:
(§1)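 Monolayers are cultured in DMEM with 5% fetal calf serum and 1% penicillin-streptomycin at 37 °C, 5% CO2 and 90% humidity. Exponentially growing cells (2 × 10^4 cells/well) are exposed to a range of compound concentrations for 48 h at 37 °C. Viability is read by colorimetric MTT reduction.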

The test system of another experiment is HEp-2. Kind of experiment: Cytotoxicity against human Hep2 cells after 48 hrs by MTT assay. In kind it is functional, cell-based. To be noted: HEp-2, 48 h. Summed up:
as §1

The subject of experiment [1] is Bacillus pumilus. Kind of experiment: Antibacterial activity against Bacillus pumilus CECT 29 by broth microdilution method. In kind it is functional. In short, it runs like this: (§2)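 Compounds are dissolved in DMSO. The minimal inhibitory concentration is estimated by broth microdilution.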
In general terms: Broth dilution looks for growth in wells or tubes with falling amounts of substance.

The test system of another experiment is Vero. Kind of experiment: Cytotoxicity against african green monkey Vero cells after 48 hrs by MTT assay. The class given is cell-based. The note with it: Chlorocebus sabaeus. Summed up: as §1
(In general: Tetrazolium dyes change colour on reduction, which living cells bring about.)

In experiment [2] the test system is Bacillus subtilis. Kind of experiment: Antibacterial activity against Bacillus subtilis CECT 39 by broth microdilution method. In kind it is functional. Summed up:
as §2

Experiment [3] deals with Bacillus cereus. Kind of experiment: Antibacterial activity against Bacillus cereus CECT 496 by broth microdilution method. The class given is functional. In short, it runs like this: as §2
The test system of a further experiment is Staphylococcus aureus. Kind of experiment: Antibacterial activity against Staphylococcus aureus ATCC 6538 up to 40 ug/mL by broth microdilution method. The class given is functional, organism-based. In short, it runs like this:
as §2

Experiment [4] deals with Staphylococcus saprophyticus. Kind of experiment: Antibacterial activity against Staphylococcus saprophyticus CECT 235 up to 40 ug/mL by broth microdilution method. In kind it is functional, organism-based. In short, it runs like this:
as §2

Another experiment concerns Escherichia coli. Kind of experiment: Antibacterial activity against Escherichia coli CECT 99 up to 40 ug/mL by broth microdilution method. The class given is functional, organism-based. Summed up: as §2
The test system of experiment [5] is Bacillus cereus. Kind of experiment: Antibacterial activity against Bacillus cereus CECT 496 up to 40 ug/mL by broth microdilution method. The class given is functional, organism-based. In short, it runs like this: as §2
For experiment [6], the system named is Staphylococcus epidermidis. Kind of experiment: Antibacterial activity against Staphylococcus epidermidis CECT 232 up to 40 ug/mL by broth microdilution method. The class given is functional, organism-based. In short, it runs like this:
as §2

The test system of experiment [7] is Mycolicibacterium smegmatis. Kind of experiment: Antibacterial activity against Mycobacterium smegmatis CECT 3032 up to 40 ug/mL by broth microdilution method. In kind it is functional, organism-based. Summed up: as §2
Experiment [8] relates to Bacillus pumilus. Kind of experiment: Antibacterial activity against Bacillus pumilus CECT 29 up to 40 ug/mL by broth microdilution method. In kind it is functional, organism-based. Summed up: as §2
The test system of the next experiment is Pseudomonas aeruginosa. Kind of experiment: Antibacterial activity against Pseudomonas aeruginosa AK 958 up to 40 ug/mL by broth microdilution method. In kind it is functional, organism-based. Summed up: as §2
A further experiment concerns Proteus mirabilis. Kind of experiment: Antibacterial activity against Proteus mirabilis CECT170 up to 40 ug/mL by broth microdilution method. The class given is functional, organism-based. Summed up:
as §2

Another experiment has as its system Salmonella. Kind of experiment: Antibacterial activity against Salmonella sp. CECT 456 up to 40 ug/mL by broth microdilution method. The class given is functional, organism-based. In short, it runs like this:
as §2

In the next experiment the test system is Candida albicans. Kind of experiment: Antifungal activity against Candida albicans UBC1 up to 40 ug/mL by broth microdilution method. The class given is functional, organism-based. Summed up: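 The yeast is grown on Sabouraud agar at 37 °C. Compounds are dissolved in DMSO, and the minimal inhibitory concentration is estimated by broth microdilution.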

The next experiment relates to Enterococcus faecalis. Kind of experiment: Antibacterial activity against Enterococcus faecalis CECT 795 up to 40 ug/mL by broth microdilution method. In kind it is functional, organism-based. Summed up: as §2
Experiment [9] has as its system Bacillus subtilis. Kind of experiment: Antibacterial activity against Bacillus subtilis CECT 39 up to 40 ug/mL by broth microdilution method. The class given is functional, organism-based. Summed up: as §2
In a further experiment the test system is Priestia megaterium. Kind of experiment: Antibacterial activity against Bacillus megaterium CECT 44 up to 40 ug/mL by broth microdilution method. The class given is functional, organism-based. In short, it runs like this:
as §2

Converted amounts (≈) assume the structure as drawn. The source made the active and inactive calls. No cut-off for these calls is given here.

As usually defined, the IC50 is the concentration at which inhibition is half-maximal. Usually MIC stands for the lowest concentration found to suppress growth. `C=C(C)[C@@H]1CC[C@]2(C(=O)O)CC[C@]3(C)[C@@H](CC[C@@H]4[C@@]5(C)CCC(=O)C(C)(C)[C@@H]5[C@H](O)C[C@]43C)[C@@H]12`: the IC50 in the experiment with HeLa, in the experiment on HEp-2 and with Vero was above 10 µg/mL each time. Also, the MIC against Bacillus pumilus [1] came to 20 µg/mL (≈ 42.5 µM); in the experiment with Bacillus subtilis [2], 35 µg/mL (≈ 74.4 µM); against Bacillus cereus [3], 25 µg/mL (≈ 53.1 µM).

Regarding `C=C(C)[C@@H]1CC[C@]2(CO)CC[C@]3(C)[C@H](CC[C@@H]4[C@@]5(C)CC[C@H](O)C(C)(C)[C@@H]5CC[C@]43C)[C@@H]12` [BETULIN], the result (in the experiment with Staphylococcus aureus; in experiment [4]; in the experiment with Escherichia coli; in the experiment on Bacillus cereus [5]; in experiment [6]; in experiment [7]) was inactive. Besides, the result in the experiment on Bacillus pumilus [8], in the experiment with Pseudomonas aeruginosa, in the experiment with Proteus mirabilis, in the experiment on Salmonella, in the experiment on Candida albicans and with Enterococcus faecalis was inactive. The result in the experiment on Bacillus subtilis [9] and in the experiment with Priestia megaterium was inactive. The IC50 in the experiment with HeLa, in the experiment with HEp-2 and in the experiment on Vero was above 10 µg/mL throughout.

As to `CC(=O)[C@@H]1CC[C@]2(CO)CC[C@]3(C)[C@@H](CC[C@@H]4[C@@]5(C)CC[C@H](O)C(C)(C)[C@@H]5CC[C@]43C)[C@@H]12` [MESSAGENIN], the result (in the experiment on Staphylococcus aureus; in [4]; in the experiment with Escherichia coli; in the experiment with Bacillus cereus [5]; in experiment [6]; in experiment [7]) was inactive. The outcome in the experiment with Bacillus pumilus [8], in the experiment with Pseudomonas aeruginosa, with Proteus mirabilis, in the experiment on Salmonella, with Candida albicans and in the experiment with Enterococcus faecalis was inactive. In addition, the result with Bacillus subtilis [9] and in the experiment with Priestia megaterium was inactive. The 50% inhibitory concentration (IC50) in the experiment with HeLa, with HEp-2 and with Vero was above 10 µg/mL throughout.

As to `C=C(C)[C@@H]1CC[C@]2(C)CC[C@]3(C)[C@@H](CC[C@@H]4[C@@]5(C)[C@@H](O)C[C@@H](O)C(C)(C)[C@@H]5CC[C@]43C)[C@@H]12`, the outcome (in the experiment with Staphylococcus aureus; in experiment [4]; with Escherichia coli; in the experiment with Bacillus cereus [5]; in [6]; in experiment [7]) was inactive. For the same molecule, the result in the experiment on Bacillus pumilus [8], in the experiment on Pseudomonas aeruginosa, in the experiment with Proteus mirabilis, in the experiment with Salmonella, in the experiment on Candida albicans and in the experiment with Enterococcus faecalis was inactive. In addition, the outcome in the experiment on Bacillus subtilis [9] and with Priestia megaterium was inactive. The concentration for half-maximal inhibition (IC50) with HeLa, in the experiment with HEp-2 and in the experiment on Vero was above 10 µg/mL each time.

With `C=C(C)[C@@H]1CC[C@]2(C(=O)O)CC[C@]3(C)[C@H](CC[C@@H]4[C@@]5(C)CC[C@@H](O)C(C)(C)[C@@H]5CC[C@]43C)[C@@H]12` [EPIBETULINIC ACID], the outcome (in the experiment on Staphylococcus aureus; in [4]; with Escherichia coli; in the experiment with Bacillus cereus [5]; in experiment [6]; in [7]) was inactive. For the same molecule, the outcome in the experiment on Bacillus pumilus [8], with Pseudomonas aeruginosa, with Proteus mirabilis, in the experiment with Salmonella, with Candida albicans and in the experiment on Enterococcus faecalis was inactive. For the same molecule, the outcome in the experiment with Bacillus subtilis [9] and in the experiment with Priestia megaterium was inactive. In addition, the IC50 in the experiment on HeLa was 2.1 µg/mL (≈ 4.6 µM); in the experiment on HEp-2, 3.1 µg/mL (≈ 6.79 µM); with Vero it was above 10 µg/mL.

Consider `C=C(CO)[C@@H]1CC[C@]2(CO)CC[C@]3(C)[C@@H](CC[C@@H]4[C@@]5(C)CCC(=O)C(C)(C)[C@@H]5CC[C@]43C)[C@@H]12`, for which the outcome (in the experiment on Staphylococcus aureus; in experiment [4]; in the experiment with Escherichia coli; with Bacillus cereus [5]; in experiment [6]; in experiment [7]) was inactive. The outcome in the experiment on Bacillus pumilus [8], in the experiment on Pseudomonas aeruginosa, in the experiment on Proteus mirabilis, in the experiment with Salmonella, in the experiment with Candida albicans and in the experiment with Enterococcus faecalis was inactive. The outcome in the experiment on Bacillus subtilis [9] and in the experiment on Priestia megaterium was inactive. Further, the IC50 is 4 µg/mL (≈ 8.76 µM) with HeLa, 7.1 µg/mL (≈ 15.5 µM) in the experiment with HEp-2 and above 10 µg/mL with Vero.
